From ChEMBL document CHEMBL2311266, “Isolation and identification of β-hematin inhibitors from Flacourtia indica as promising antiplasmodial agents” (Eur J Med Chem, 2013)

Columns and labels:
Plasmodium falciparum [1] = experiment: Antiplasmodial activity against chloroquine-sensitive Plasmodium falciparum 3D7 after 72 hrs by SYBR green assay; assay type: functional, organism-based; settings: 3D7, 72 h
How it was run: (§1)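 Compounds dissolved in DMSO (5 mg/mL or 10 mM stock), two-fold serial dilutions. Asynchronous culture (>80% rings) at 1.0% cell suspension, 0.8% parasitemia, 72 h at 37 °C under 5% CO₂/air. Lysis buffer with 2× SYBR Green I added, 1 h at 37 °C. Fluorescence read at 485/530 nm. IC50 by logistic regression of dose-response curves, three replicates, chloroquine reference.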

Plasmodium falciparum [2] = experiment: Antiplasmodial activity against chloroquine-resistant Plasmodium falciparum K1 after 72 hrs by SYBR green assay; assay type: functional, organism-based; settings: K1, 72 h; how it was run: as §1
Plasmodium yoelii = experiment: Antimalarial activity against Plasmodium yoelii infected in Swiss mouse assessed as inhibition of beta-hematin formation in plasma after 16 hrs by spectrophotometric analysis; assay type: functional, organism-based
How it was run: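 P. yoelii-infected male Swiss mice (15-20 g; 1×10^5 infected RBCs); blood at 50% parasitemia taken in 2.0% citrate, plasma used. Mix: 100 mM sodium acetate pH 5.1, 50 µL plasma, 100 µM hemin, 1–50 µg compound per 1.0 mL; 37 °C 16 h shaking, triplicate. Pellet washed (Tris-SDS, water), dissolved in NaOH, A400; IC50 by non-linear regression.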

[3] = Cytotoxicity against african green monkey Vero cells after 72 hrs by MTT assay; assay type: cell-based; settings: chlorocebus sabaeus
How it was run: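 Vero cells (1 × 10⁴) exposed to serial dilutions of test agents for 72 h; viability read by MTT. Three replicates; CC50 from non-linear regression of dose-response curves.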

[4] = Selectivity index, ratio of CC50 for african green monkey Vero cells to IC50 for Plasmodium falciparum 3D7; assay type: functional
How it was run: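 SI = CC50 (Vero, MTT, 72 h) / IC50 against P. falciparum 3D7. […] Read-out SYBR Green I fluorescence (ex 485, em 530 nm), logistic regression, triplicate.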

[5] = Inhibition of H2O2-induced hemin degradation at 20 uM incubated for 10 mins prior to H2O2-induction measured after 30 mins by spectrophotometric analysis relative to control

Row | Structure (SMILES) | IC50 (Plasmodium falciparum [1]) | IC50 (Plasmodium falciparum [2]) | IC50 (Plasmodium yoelii) | CC50 at 72 h [3] | Ratio CC50/IC50 [4] | inhibition [5]
1 | O=C(O[C@H]1[C@H](Oc2ccc(O)cc2COC(=O)[C@@]2(O)[C@H](O)C=CC(=O)[C@@H]2O)O[C@H](CO)[C@@H](O)[C@@H]1O)c1ccccc1 | 4.4 µM | > 5 µM | > 50 µM | 77.3 µM | 17.6 | 
2 | O=C(OC[C@H]1O[C@@H](Oc2ccc(O)cc2COC(=O)[C@@]2(O)[C@H](O)C=CC(=O)[C@@H]2O)[C@H](O)[C@@H](O)[C@@H]1O)c1ccccc1 | 3.6 µM | > 5 µM | > 50 µM | 118 µM | 32.9 | 
3 | O=C(OC[C@H]1O[C@@H](Oc2ccc(O)cc2CO)[C@H](O)[C@@H](O)[C@@H]1O)c1ccccc1 [POLIOTHYRSOSIDE] | 8.1 µM | > 25 µM | > 50 µM | 136 µM | 16.8 | 
4 | O=c1cc2c3c(cc4c(c3o1)C[C@H](O)[C@@H](c1ccc(O)c(O)c1)O4)Oc1cc(O)c(O)cc1-2 [MURURIN A] | 1.2 µM | 1.3 µM | 8.3 µM | 58.5 µM | 48.7 | 37.5%
5 | O=C1C[C@@H](c2ccc(O)c(O)c2)c2c(O)cc3c(c2O1)C[C@H](O)[C@@H](c1ccc(O)c(O)c1)O3 | 1.1 µM | > 5 µM | 10.1 µM | 200 µM | 181.8 | 23%
6 | COc1cc(-c2cc(=O)c3c(O)cc(O[C@@H]4O[C@H](CO)[C@@H](O)[C@H](O)[C@H]4O)cc3o2)ccc1O | 4.4 µM | > 5 µM | > 50 µM | 200 µM | 45.4 | 
7 | CCN(CC)CCCC(C)Nc1ccnc2cc(Cl)ccc12 (stereo not given) [CHLOROQUINE] |  |  | 7.7 µM | 126 µM |  | 53.5%
